Kd data for 1 molecule are collected here from publication PMC11040708 (JACS Au, 2024).

The test addresses N-HSP90α WT (Homo sapiens, UniProt P07900). In words: SPR kinetics, two-state reaction model, amine-coupled protein. Format: binding. The procedure, abridged: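 Protein was pre-incubated with a 100-fold excess of a reference ATP-site inhibitor, diluted to 20 μg/mL in acetate pH 4.50, and amine-coupled to a CM5 chip (~4000 RU). Compounds came from 10 mM DMSO stock as 2-fold series in HEPES/Tween 20 buffer at 30 μL/min, with 120 s contact and 200–600 s dissociation. Solvent-corrected, double-referenced data were fitted with mass transport.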
A general note: SPR reads the build-up and loss of mass on a sensor chip optically.

Take `O=c1cc(-c2ccc(O)c(O)c2)oc2cc(O[C@@H]3O[C@H](CO)[C@@H](O)[C@H](O)[C@H]3O)cc(O)c12` [compound 5]: the Kd (commonly the equilibrium constant for the complex coming apart) was 6.06 µM.
